Assay results collected from several papers.
Target: Mitogen-activated protein kinase 13 (MAPK13, Homo sapiens, UniProt O15264)

For `Cn1c(=O)n(-c2ccc(C(C)(C)C#N)cc2)c2c3cc(-c4cnc5ccccc5c4)ccc3ncc21`, the remaining activity was 100% (enzyme activity; inhibitor; 10 µM).
For `Cn1c2c(c3ccc(Cl)c(Cl)c31)C(C#N)C(C)(C)NC2=O` (centres unmarked), the ΔTm was 1.4 °C (thermal stability; DSF; 10 µM).
With `O=C(O)[C@@H]1[C@@H](Cn2nnc3ccccc3c2=O)CC[C@H]1C(=O)c1ccc(OCCC2CCOCC2)cc1` the remaining binding was 94% (cell-free assay; competition with immobilised ligand; 1 µM).
The inhibition of `Cc1ccc(Nc2nccc(N(C)c3ccc4c(C)n(C)nc4c3)n2)cc1S(N)(=O)=O` is reported as -11% (enzyme activity; inhibitor; 0.3 µM).
`Cn1c2c(c3ccc(Cl)c(Cl)c31)C(C#N)C1(CCNCC1)NC2=O` (racemic) gave a ΔTm of 0.5 °C (thermal stability; DSF; 10 µM).
`Cc1ccc(NC(=O)c2ccc(C)c(C(F)(F)F)c2)cc1C#Cc1nn(C2CCC(O)CC2)c2ncnc(N)c12` (centres unmarked) has a remaining signal of 80% (cell-free assay; 10 µM).
For `CCN1CCC2(CC1)NC(=O)c1c(c3ccc(Cl)c(Cl)c3n1C)C2C#N` (racemic), the ΔTm was 0.6 °C (thermal stability; DSF; 10 µM).
For `O=C(NS(=O)(=O)c1ccc(NCC2CCOCC2)c([N+](=O)[O-])c1)c1ccc(N2CCN(Cc3ccc(C(F)(F)F)cc3-c3ccc(Cl)cc3)CC2)cc1Oc1cnc2[nH]ccc2c1`, the remaining binding was 99% (cell-free assay; competition with immobilised ligand; 1 µM).
With `Cn1c2c(Cl)c(Cl)ccc2c2cc(N)[nH]c(=O)c21` the ΔTm was 0.5 °C (thermal stability; DSF; 10 µM).
With `O=C1Nc2ccc(Cl)cc2C1=Cc1cc(Cl)c(O)c(Cl)c1` the remaining signal was 97.8% (cell-free assay; 0.5 µM).
For `COc1cc(/C=C/C(=O)CC(=O)/C=C/c2ccc(O)c(OC)c2)ccc1O`, the activity vs control was 105% (enzyme activity; inhibitor; 1 µM).
`O=C(Nc1cccnn1)N1CCC(=Cc2cccc(Oc3ccc(C(F)(F)F)cn3)c2)CC1` has a remaining binding of 86% (cell-free assay; competition with immobilised ligand; 1 µM).
`Cc1ccc(NC(=O)c2ccc(CN3CCN(C)CC3)cc2)cc1Nc1nc(-c2cccnc2)cs1` has a remaining signal of 101% (cell-free assay; 0.5 µM).
For `Nc1nc(NC2CCCCC2)sc1C(=O)c1ccccc1`, the remaining activity was 67% (enzyme activity; inhibitor; 10 µM).
`CNC(=O)c1cc(Oc2ccc(NC(=O)Nc3ccc(Cl)c(C(F)(F)F)c3)cc2)ccn1` has an inhibition of -6% (enzyme activity; inhibitor; 0.3 µM).
The ΔTm of `Cn1c2c(Cl)c(Cl)ccc2c2cc[nH]c(=O)c21` is reported as -0.4 °C (thermal stability; DSF; 10 µM).
With `CNCc1ccccc1-c1csc([C@H](C)Nc2nc(C)nc3cc(OC)c(OC)cc23)c1` the remaining binding was 100% (cell-free assay; competition with immobilised ligand; 1 µM).
`CN(c1ncccc1CNc1nc(Nc2ccc3c(c2)CC(=O)N3)ncc1C(F)(F)F)S(C)(=O)=O` gave an inhibition of 42.1% (enzyme activity; inhibitor; 1 µM).
With `CC1=C(C#N)[C@@H](c2ccc3[nH]nc(C)c3c2)C(C#N)=C(c2ccc(Cl)cc2)N1` the remaining binding was 100% (cell-free assay; competition with immobilised ligand; 1 µM).
For `Nc1ncnc2occ(-c3ccc(NC(=O)Nc4cc(C(F)(F)F)ccc4F)cc3)c12`, the remaining signal was 0.4% (cell-free assay; inhibitor; 20 µM).
`CCN(CC)CCNC(=O)c1c(C)[nH]c(/C=C2\C(=O)Nc3ccc(F)cc32)c1C` gave an inhibition of -5% (enzyme activity; inhibitor; 10 µM).
The inhibition of `CC/C(=N\NC(=O)NCc1cccc(O)c1)c1ccc(O)c(C)c1O` is reported as -2.6% (enzyme activity; inhibitor; 0.1 µM).
`COc1cc2ncnc(Nc3ccc(Oc4ccccc4)cc3C)c2cc1OC` has an inhibition of 1% (enzyme activity; inhibitor; 1 µM).
With `CNC(=O)c1cc2c(Oc3ccc(NC(=O)C4(C(=O)Nc5ccc(F)cc5)CC4)cc3)ccnc2cc1OC` the inhibition was 83% (enzyme activity; inhibitor; radiometric; 1 µM).
For `Cc1nccc(COC(=O)N2C[C@@H]3[C@@H](CNC(=O)c4ccc5[nH]nnc5c4)[C@@H]3C2)n1`, the remaining binding was 98% (cell-free assay; competition with immobilised ligand; 1 µM).
`Cc1sc(C(=O)NC2COC2)cc1-n1cc(NC(=O)Nc2c(F)cccc2Cl)cn1` gave a remaining activity of 89.2% (enzyme activity; inhibitor; 10 µM).
`O=C(O)c1cc(-c2ccc(C3CCNCC3)cc2)c2ccc(-c3ccc(C(F)(F)F)cc3)cc2c1` gave a remaining binding of 97% (cell-free assay; competition with immobilised ligand; 1 µM).
`COc1cc(Nc2cnc(C#N)c(O[C@H](C)CN(C)C)n2)ncc1-c1cnn(C)c1` gave a remaining activity of 73% (enzyme activity; inhibitor; radiometric; 10 µM).
`CCN(CC)c1ccc(C2=NNC(=O)CC2C)cc1[N+](=O)[O-]` (centres unmarked) has a remaining activity of 97% (enzyme activity; inhibitor; 10 µM).
For `Nc1nc(Nc2ccccc2)sc1C(=O)c1c(F)cccc1F`, the remaining activity was 62% (enzyme activity; inhibitor; 10 µM).
The remaining binding of `Cc1noc([C@H]2C[C@@H](c3ccc(C(F)(F)F)cc3)CN(C(=O)N3CCS(=O)(=O)C3)C2)n1` is reported as 100% (cell-free assay; competition with immobilised ligand; 1 µM).
`Cn1c2c(Cl)c(Cl)ccc2c2cn[nH]c(=O)c21` has a ΔTm of 0 °C (thermal stability; DSF; 10 µM).
`CC(C)(C)c1nc(-c2cccc(NS(=O)(=O)c3c(F)cccc3F)c2F)c(-c2ccnc(N)n2)s1` gave a remaining activity of 85% (enzyme activity; inhibitor; radiometric; 1 µM).
`FC(F)c1nc2ccccc2n1-c1nc(N2CCOCC2)nc(N2CCOCC2)n1` has a remaining activity of 107% (enzyme activity; inhibitor; 10 µM).
`CN(C)C1CCN(CC#Cc2nn(C3CCCC3)c3nc(NCc4ccccc4)ncc23)C1` (centres unmarked) gave an inhibition of 2% (enzyme activity; inhibitor; FRET; 10 µM).
